Measured values collected from several papers.
Compare with care: the assays were run in different laboratories.
Target: Serine/threonine-protein kinase 25 (STK25, Homo sapiens, UniProt O00506)

CNC(=O)[C@@H]1CC[C@@H](n2c(-c3ccc4cnccc4c3)nc3ccc(C(=O)NCc4cccc(C(N)=O)c4)cc32)C1  remaining binding (binding, competition with immobilised ligand; 1 µM): 100%
COc1ccnn2ncc(-c3ccnc(N(C)C)n3)c12  remaining binding (binding; 1 µM): 100%
O=C(NCCCN1CCOCC1)c1ccc(Nc2ncc(Cl)c(-c3ccc(Cl)s3)n2)cc1  remaining binding (binding, competition with immobilised ligand; 1 µM): 89%
c1ccc(N2CCN(Cc3nc4ccccc4[nH]3)CC2)nc1  remaining binding (binding, competition with immobilised ligand; 1 µM): 94%
O=C(NCCCN1CCOCC1)c1ccc(Nc2nccc(-c3cc4ccccc4s3)n2)cc1  remaining binding (binding, competition with immobilised ligand; 1 µM): 67%
Nc1ncc2c(n1)-c1c([nH]c3ccc(C#CC4CC4)cc13)CCCC2  remaining binding (binding, competition with immobilised ligand; 1 µM): 100%
C[C@@H](c1ccc(-n2cnc3c(N)ncnc32)cc1)N1CCc2nn(C)c(Cc3ccccc3)c2C1=O  remaining binding (binding, competition with immobilised ligand; 0.1 µM): 86%
CC1=C(C#N)[C@@H](c2ccc3[nH]nc(C)c3c2)C(C#N)=C(c2ccc(Cl)cc2)N1  remaining binding (cell-free assay, competition with immobilised ligand; 1 µM): 100%
O=C(Nc1c[nH]nc1C(=O)NC1CCNCC1)c1cc(F)cc(F)c1  remaining binding (binding, competition with immobilised ligand; 1 µM): 85%
C[C@@H]1CCN(c2nccc(-c3cnn4ncccc34)n2)C1  remaining binding (binding; 1 µM): 100%
N#CC1(c2ccccn2)CCN(Cc2cc(C(=O)N3CCCC3)c(=O)n3ccccc23)CC1  remaining binding (cell-free assay, competition with immobilised ligand; 1 µM): 97%
COc1cnc(Nc2cccc(S(N)(=O)=O)c2)nc1N1CCN(c2ccccc2)C(=O)C1  remaining binding (binding, competition with immobilised ligand; 1 µM): 100%
Cc1cnn2ncc(-c3ccnc(N(C)C)n3)c2c1  remaining binding (binding; 1 µM): 100%
CCS(=O)(=O)c1cc2cc(C[C@@](O)(CC(C)(C)c3ccc(F)cc3C(N)=O)C(F)(F)F)[nH]c2cn1  remaining binding (cell-free assay, competition with immobilised ligand; 1 µM): 87%
c1cnn2ncc(-c3ccnc(N4CCC45COC5)n3)c2c1  remaining binding (binding; 1 µM): 100%
c1cncc(-c2cccc(Nc3nccc(NC4CCCCC4)n3)c2)c1  remaining binding (binding, competition with immobilised ligand; 10 µM): 100%
CN(c1nccc(-c2cnn3ncccc23)n1)C1CC1  remaining binding (binding; 1 µM): 100%
CC(=O)C1=C(C)N(c2cccc(C(F)(F)F)c2)C(=O)N[C@@H]1c1ccc(C#N)nc1  remaining binding (cell-free assay, competition with immobilised ligand; 1 µM): 89.9%
N[C@@H]1CCN(c2nccc(-c3cnn4ncccc34)n2)C1  remaining binding (binding; 1 µM): 100%
O=C(NCCCC1CCCCC1)c1ccc(CNC(=O)c2cnn(-c3ccccc3)c2C(F)(F)F)cc1  remaining binding (cell-free assay, competition with immobilised ligand; 0.1 µM): 81%
O=C(c1ccc(Nc2ncc(Cl)c(-c3cc4ccccc4s3)n2)cc1)N1CCC(N2CCCC2)CC1  remaining binding (binding, competition with immobilised ligand; 1 µM): 32%
